The target in assay [1] is UV radiation resistance-associated gene protein (Homo sapiens) (UniProt Q9P2Y5). The experiment in a line: Binding affinity to UVRAG in human NCI-H358 cells at 1 uM by mass spectrometry based pull down assay. In kind it is cell-based.
The target of assay [2] is Reticulon-4 (Homo sapiens) (UniProt Q9NQC3). The experiment in a line: Binding affinity to RTN4 in human NCI-H358 cells at 1 uM by mass spectrometry based pull down assay. In kind it is cell-based.
For assay [3], the target named is Retinaldehyde dehydrogenase 3 (Homo sapiens) (UniProt P47895). Kind of assay: Binding affinity to ALDH1A3 in human NCI-H358 cells at 1 uM by mass spectrometry based pull down assay. In kind it is cell-based. A digest of the protocol: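 NCI-H23 or NCI-H358 cells were grown and lysed. Lysates were incubated overnight at 4 °C with 1 μM biotinylated covalent probe or DMSO, then pulled down on streptavidin beads. Proteins were run on polyacrylamide gels and stained with Coomassie. Bands were excised, digested and identified by mass spectrometry.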

The target in assay [4] is Proto-oncogene tyrosine-protein kinase Src (Homo sapiens) (UniProt P12931). The experiment in a line: Binding affinity to SRC in human NCI-H23 cells at 1 uM by mass spectrometry based pull down assay. In kind it is cell-based.
The target in assay [5] is T1, Non-receptor tyrosine-protein kinase TNK1 (Homo sapiens) (UniProt Q13470).
T1 sequence (whole entry): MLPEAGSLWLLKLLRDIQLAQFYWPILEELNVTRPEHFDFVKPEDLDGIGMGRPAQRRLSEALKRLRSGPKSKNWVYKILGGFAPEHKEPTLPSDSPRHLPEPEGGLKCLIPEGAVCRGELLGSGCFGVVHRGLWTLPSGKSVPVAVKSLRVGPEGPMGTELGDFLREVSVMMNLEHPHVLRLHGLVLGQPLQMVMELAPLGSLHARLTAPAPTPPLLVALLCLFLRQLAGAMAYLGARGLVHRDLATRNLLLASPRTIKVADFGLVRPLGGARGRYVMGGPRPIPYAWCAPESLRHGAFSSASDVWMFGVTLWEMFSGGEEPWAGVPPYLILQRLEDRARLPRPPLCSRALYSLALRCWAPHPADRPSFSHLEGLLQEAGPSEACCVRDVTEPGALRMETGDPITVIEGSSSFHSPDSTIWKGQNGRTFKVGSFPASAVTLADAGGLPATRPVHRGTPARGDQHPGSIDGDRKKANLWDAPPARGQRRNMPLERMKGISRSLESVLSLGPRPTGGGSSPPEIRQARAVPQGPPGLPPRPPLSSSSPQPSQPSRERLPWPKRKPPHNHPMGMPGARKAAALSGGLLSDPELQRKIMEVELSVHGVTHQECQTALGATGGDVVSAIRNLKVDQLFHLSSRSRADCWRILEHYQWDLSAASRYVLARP
Kind of assay: Binding affinity to TNK1 in human NCI-H358 cells at 1 uM by mass spectrometry based pull down assay. In kind it is cell-based.

For assay [6], the target named is Phosphatidylinositol 3-kinase catalytic subunit type 3 (Homo sapiens) (UniProt Q8NEB9). The experiment in a line: Binding affinity to PIK3C3 in human NCI-H358 cells at 1 uM by mass spectrometry based pull down assay. In kind it is cell-based.
Assay [7] concerns the target Protein NipSnap homolog 1 (Homo sapiens) (UniProt Q9BPW8). The experiment in a line: Binding affinity to NIPSNAP1 in human NCI-H358 cells at 1 uM by mass spectrometry based pull down assay. In kind it is cell-based.
Assay [8] deals with Glutamine--fructose-6-phosphate aminotransferase [isomerizing] 1 (Homo sapiens) (UniProt Q06210). The experiment in a line: Binding affinity to GFPT1 in human NCI-H23 cells at 1 uM by mass spectrometry based pull down assay. In kind it is cell-based.
The target in assay [9] is T2, Serine/threonine-protein kinase Chk1 (Homo sapiens) (UniProt O14757).
T2 sequence (whole entry): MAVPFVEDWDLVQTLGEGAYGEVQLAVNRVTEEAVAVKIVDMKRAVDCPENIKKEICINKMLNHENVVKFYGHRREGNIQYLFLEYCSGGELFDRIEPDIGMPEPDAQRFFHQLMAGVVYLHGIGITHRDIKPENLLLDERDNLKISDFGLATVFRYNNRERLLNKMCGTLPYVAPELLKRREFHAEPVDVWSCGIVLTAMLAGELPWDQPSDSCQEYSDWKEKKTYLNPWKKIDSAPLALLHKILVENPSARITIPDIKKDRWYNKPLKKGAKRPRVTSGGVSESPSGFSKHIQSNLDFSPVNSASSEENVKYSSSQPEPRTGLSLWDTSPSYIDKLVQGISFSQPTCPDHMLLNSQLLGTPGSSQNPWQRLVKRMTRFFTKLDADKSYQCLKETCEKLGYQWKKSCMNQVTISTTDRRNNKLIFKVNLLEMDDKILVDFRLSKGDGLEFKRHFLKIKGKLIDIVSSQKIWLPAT
Kind of assay: Binding affinity to CHEK1 in human NCI-H358 cells at 1 uM by mass spectrometry based pull down assay. In kind it is cell-based.

Assay [10] has as its target Ras GTPase-activating-like protein IQGAP1 (Homo sapiens) (UniProt P46940). Kind of assay: Binding affinity to IQGAP1 in human NCI-H23 cells at 1 uM by mass spectrometry based pull down assay. In kind it is cell-based.
Assay [11] concerns the target Prostaglandin reductase 1 (Homo sapiens) (UniProt Q14914). The experiment in a line: Binding affinity to PTGR1 in human NCI-H23 cells at 1 uM by mass spectrometry based pull down assay. In kind it is cell-based.
In assay [12] the target is Ribosomal protein S6 kinase alpha-4 (Homo sapiens) (UniProt O75676). The experiment in a line: Binding affinity to RPS6KA4 in human NCI-H358 cells at 1 uM by mass spectrometry based pull down assay. In kind it is cell-based.
Assay [13] deals with Vasodilator-stimulated phosphoprotein (Homo sapiens) (UniProt P50552). The experiment in a line: Binding affinity to VASP in human NCI-H23 cells at 1 uM by mass spectrometry based pull down assay. In kind it is cell-based.
In assay [14] the target is Acidic leucine-rich nuclear phosphoprotein 32 family member B (Homo sapiens) (UniProt Q92688). Kind of assay: Binding affinity to ANP32B in human NCI-H358 cells at 1 uM by mass spectrometry based pull down assay. In kind it is cell-based.
The target of assay [15] is Carbonyl reductase [NADPH] 1 (Homo sapiens) (UniProt P16152). The experiment in a line: Binding affinity to CBR1 in human NCI-H23 cells at 1 uM by mass spectrometry based pull down assay. In kind it is cell-based.
In assay [16] the target is Signal transducer and activator of transcription 1-alpha/beta (Homo sapiens) (UniProt P42224). The experiment in a line: Binding affinity to STAT1 in human NCI-H23 cells at 1 uM by mass spectrometry based pull down assay. In kind it is cell-based.
For assay [17], the target named is Cyclin-dependent kinase 20 / CCRK (Homo sapiens) (UniProt Q8IZL9). The experiment in a line: Inhibition of CCRK in human SKCO1 cells at 1 uM after 4 hrs using biotin labeled DLKPANLLISASGQLK probe by mass-spectrometric analysis relative to control.
Assay [18] addresses TGF-beta receptor type-2 (Homo sapiens) (UniProt P37173). Kind of assay: Inhibition of human TGFBR2 (218 to 567 residues) expressed in bacterial expression system assessed as enzyme activity at 10 uM by KINOMEScan assay relative to control. Set-up: scale not given: the % may be the effect or the level left. A digest of the protocol: (§1)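 In vitro ATP-site competition binding assay across a panel of 456 kinases, with compound tested at 1 and 10 μM.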

The target in assay [19] is Platelet-derived growth factor receptor beta (Homo sapiens) (UniProt P09619). Kind of assay: Inhibition of human PDGFRB (582 to 1009 residues) expressed in bacterial expression system assessed as enzyme activity at 1 uM by KINOMEScan assay relative to control. Set-up: scale not given: the % may be the effect or the level left. A digest of the protocol:
as §1

Structures are written as SMILES. The source made the active and inactive calls. No cut-off for these calls is given here.

Ribosomal protein S6 kinase alpha-4 (Homo sapiens), sequence (O75676 whole entry, looked up): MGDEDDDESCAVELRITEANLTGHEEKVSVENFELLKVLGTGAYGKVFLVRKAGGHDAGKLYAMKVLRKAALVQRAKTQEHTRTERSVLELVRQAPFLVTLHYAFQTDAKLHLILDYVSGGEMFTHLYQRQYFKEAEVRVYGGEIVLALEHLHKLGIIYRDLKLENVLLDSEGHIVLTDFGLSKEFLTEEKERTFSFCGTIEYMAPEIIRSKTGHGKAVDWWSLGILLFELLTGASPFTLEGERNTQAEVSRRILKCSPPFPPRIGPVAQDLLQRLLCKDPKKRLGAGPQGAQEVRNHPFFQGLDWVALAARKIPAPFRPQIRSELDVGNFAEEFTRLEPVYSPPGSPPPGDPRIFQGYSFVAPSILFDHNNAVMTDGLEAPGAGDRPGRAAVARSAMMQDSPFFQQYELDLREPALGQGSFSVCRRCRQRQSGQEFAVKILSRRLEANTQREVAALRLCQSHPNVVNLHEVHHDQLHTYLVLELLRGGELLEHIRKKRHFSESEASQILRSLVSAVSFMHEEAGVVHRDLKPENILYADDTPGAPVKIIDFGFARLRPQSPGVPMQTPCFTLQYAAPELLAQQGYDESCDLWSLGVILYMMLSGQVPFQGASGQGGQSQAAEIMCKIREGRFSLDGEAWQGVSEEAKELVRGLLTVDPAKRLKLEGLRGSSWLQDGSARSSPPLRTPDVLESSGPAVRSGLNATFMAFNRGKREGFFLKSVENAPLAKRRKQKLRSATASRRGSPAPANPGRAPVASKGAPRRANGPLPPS
Carbonyl reductase [NADPH] 1 (Homo sapiens), sequence (P16152 whole entry): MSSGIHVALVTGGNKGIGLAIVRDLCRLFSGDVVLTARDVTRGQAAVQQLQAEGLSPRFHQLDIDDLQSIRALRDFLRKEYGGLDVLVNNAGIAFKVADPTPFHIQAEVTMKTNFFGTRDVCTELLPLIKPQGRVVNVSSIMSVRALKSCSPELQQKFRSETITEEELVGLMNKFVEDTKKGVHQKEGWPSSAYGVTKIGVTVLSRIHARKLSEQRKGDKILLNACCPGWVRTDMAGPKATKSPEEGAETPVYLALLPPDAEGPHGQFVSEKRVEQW
Protein NipSnap homolog 1 (Homo sapiens), sequence (Q9BPW8 whole entry): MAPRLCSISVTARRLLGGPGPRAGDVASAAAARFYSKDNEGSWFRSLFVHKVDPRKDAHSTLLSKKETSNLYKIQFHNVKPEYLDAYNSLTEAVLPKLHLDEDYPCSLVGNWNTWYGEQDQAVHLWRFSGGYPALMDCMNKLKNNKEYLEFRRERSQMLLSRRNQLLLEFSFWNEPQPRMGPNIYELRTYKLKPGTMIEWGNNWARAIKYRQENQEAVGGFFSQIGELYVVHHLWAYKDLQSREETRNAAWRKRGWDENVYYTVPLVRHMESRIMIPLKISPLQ
TGF-beta receptor type-2 (Homo sapiens), sequence (P37173 whole entry, the tested form may be a part): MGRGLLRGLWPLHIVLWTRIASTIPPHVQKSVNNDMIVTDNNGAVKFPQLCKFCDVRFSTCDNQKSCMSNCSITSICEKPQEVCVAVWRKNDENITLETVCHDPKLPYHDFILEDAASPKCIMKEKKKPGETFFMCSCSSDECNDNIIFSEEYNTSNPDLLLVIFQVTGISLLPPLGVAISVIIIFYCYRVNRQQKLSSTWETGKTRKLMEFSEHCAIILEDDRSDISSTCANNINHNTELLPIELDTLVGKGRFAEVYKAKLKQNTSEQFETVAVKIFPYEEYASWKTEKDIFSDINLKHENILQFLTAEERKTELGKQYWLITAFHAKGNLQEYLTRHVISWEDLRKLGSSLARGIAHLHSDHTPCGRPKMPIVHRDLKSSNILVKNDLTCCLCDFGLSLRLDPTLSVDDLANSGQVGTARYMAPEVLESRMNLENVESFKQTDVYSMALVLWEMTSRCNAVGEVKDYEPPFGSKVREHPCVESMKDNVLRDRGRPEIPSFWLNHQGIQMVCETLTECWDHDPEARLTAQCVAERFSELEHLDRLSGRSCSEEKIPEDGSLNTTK
Proto-oncogene tyrosine-protein kinase Src (Homo sapiens), sequence (P12931 2-536 limits assumed): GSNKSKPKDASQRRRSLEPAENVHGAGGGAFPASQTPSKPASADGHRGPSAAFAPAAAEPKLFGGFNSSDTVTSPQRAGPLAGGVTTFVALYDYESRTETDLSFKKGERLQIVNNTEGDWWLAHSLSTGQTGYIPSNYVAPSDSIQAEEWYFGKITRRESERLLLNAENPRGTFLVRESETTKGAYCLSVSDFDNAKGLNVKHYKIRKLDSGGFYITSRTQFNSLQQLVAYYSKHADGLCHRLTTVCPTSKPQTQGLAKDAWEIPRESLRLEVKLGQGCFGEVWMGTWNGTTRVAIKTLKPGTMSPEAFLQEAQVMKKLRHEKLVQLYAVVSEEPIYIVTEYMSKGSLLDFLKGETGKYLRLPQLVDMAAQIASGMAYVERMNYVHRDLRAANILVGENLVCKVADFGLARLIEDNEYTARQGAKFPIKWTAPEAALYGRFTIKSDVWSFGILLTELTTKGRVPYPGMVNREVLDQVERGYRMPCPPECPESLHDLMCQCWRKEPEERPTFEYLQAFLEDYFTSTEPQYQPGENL
Platelet-derived growth factor receptor beta (Homo sapiens), sequence (P09619 whole entry, the tested form may be a part): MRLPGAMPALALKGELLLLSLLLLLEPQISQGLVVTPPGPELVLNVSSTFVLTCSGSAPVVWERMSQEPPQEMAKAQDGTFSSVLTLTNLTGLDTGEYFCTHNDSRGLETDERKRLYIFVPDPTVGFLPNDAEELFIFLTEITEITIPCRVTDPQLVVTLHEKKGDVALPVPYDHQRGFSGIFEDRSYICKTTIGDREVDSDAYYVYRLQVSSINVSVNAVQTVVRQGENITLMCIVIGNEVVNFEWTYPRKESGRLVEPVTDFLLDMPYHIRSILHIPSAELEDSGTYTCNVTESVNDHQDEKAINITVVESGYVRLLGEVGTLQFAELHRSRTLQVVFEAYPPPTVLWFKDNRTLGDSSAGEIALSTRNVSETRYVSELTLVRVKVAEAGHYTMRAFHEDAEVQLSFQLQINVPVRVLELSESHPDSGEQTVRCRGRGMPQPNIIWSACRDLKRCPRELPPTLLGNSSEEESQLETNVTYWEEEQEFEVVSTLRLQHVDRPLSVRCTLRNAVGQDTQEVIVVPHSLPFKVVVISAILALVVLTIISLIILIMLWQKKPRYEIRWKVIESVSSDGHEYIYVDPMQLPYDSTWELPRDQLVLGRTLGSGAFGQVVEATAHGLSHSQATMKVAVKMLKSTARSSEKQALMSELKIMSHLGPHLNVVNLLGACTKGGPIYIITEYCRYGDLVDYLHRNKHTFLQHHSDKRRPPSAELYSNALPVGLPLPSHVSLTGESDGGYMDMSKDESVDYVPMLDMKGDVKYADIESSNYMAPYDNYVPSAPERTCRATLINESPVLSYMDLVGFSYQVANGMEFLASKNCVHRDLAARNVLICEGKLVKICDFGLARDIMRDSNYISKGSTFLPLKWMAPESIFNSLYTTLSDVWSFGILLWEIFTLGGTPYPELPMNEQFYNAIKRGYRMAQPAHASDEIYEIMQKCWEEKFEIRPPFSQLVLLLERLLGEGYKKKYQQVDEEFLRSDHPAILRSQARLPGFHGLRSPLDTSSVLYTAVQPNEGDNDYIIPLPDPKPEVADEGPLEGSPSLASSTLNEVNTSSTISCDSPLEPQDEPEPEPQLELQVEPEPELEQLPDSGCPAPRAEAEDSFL
Prostaglandin reductase 1 (Homo sapiens), sequence (Q14914 whole entry): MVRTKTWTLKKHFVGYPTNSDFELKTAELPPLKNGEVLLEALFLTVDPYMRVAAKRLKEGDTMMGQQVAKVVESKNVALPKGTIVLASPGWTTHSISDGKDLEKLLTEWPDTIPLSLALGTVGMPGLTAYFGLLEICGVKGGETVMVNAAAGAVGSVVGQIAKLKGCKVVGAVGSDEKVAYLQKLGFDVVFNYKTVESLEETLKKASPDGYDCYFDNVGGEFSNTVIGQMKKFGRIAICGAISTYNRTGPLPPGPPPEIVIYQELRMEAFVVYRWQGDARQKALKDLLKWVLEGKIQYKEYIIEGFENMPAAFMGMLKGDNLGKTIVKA
Acidic leucine-rich nuclear phosphoprotein 32 family member B (Homo sapiens), sequence (Q92688 whole entry): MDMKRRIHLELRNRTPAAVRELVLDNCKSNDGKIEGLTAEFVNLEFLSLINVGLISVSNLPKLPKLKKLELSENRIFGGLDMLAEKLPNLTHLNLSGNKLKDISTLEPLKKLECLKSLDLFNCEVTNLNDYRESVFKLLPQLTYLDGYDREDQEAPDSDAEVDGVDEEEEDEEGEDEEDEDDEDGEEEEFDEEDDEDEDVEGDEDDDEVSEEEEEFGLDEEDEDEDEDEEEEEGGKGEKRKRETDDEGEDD
Vasodilator-stimulated phosphoprotein (Homo sapiens), sequence (P50552 whole entry): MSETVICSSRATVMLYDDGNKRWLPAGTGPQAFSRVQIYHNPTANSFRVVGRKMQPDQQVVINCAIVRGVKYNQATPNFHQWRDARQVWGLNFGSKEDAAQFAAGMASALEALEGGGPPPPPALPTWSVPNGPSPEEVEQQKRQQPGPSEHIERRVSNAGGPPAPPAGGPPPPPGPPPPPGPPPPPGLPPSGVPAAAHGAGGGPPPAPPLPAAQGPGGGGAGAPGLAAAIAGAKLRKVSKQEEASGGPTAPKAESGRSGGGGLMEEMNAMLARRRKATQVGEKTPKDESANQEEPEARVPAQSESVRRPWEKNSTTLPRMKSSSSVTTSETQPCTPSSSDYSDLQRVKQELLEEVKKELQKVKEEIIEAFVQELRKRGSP
Cyclin-dependent kinase 20 / CCRK (Homo sapiens), sequence (Q8IZL9 whole entry, looked up, the tested form may be a part): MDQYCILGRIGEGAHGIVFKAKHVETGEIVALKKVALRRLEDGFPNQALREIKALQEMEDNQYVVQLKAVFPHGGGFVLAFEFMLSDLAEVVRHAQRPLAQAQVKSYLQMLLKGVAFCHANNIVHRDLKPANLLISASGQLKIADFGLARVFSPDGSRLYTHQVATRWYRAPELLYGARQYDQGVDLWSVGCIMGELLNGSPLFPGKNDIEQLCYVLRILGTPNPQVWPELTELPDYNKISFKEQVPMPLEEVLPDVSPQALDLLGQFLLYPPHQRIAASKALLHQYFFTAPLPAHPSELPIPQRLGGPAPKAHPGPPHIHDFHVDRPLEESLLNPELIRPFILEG

For the molecule `C=CC(=O)Nc1ccccc1Nc1nc(Nc2ccc(N3CCN(CCOCCOCCOCCNC(=O)CCCC[C@@H]4SC[C@@H]5NC(=O)N[C@@H]54)CC3)cc2)ncc1Cl`, the outcome in assay [1], in assay [2], in assay [3], in assay [4], in assay [5] and in assay [6] was Active. Moreover, the result in assay [7], in assay [8], in assay [9], in [10], in [11] and in assay [12] was Active. Also, the outcome in assay [13], in [14], in assay [15] and in assay [16] was Active.
Broadly, the inhibition is the drop in the measured response relative to a control, in per cent. Turning to `C=CC(=O)Nc1ccccc1Oc1nc(Nc2cnn(CCOC)c2)ncc1Cl`, the inhibition in assay [17] is -9%.
Take `COc1cc(O)c2c(c1)/C=C/C[C@H](O)[C@H](O)C(=O)/C=C\C[C@H](C)OC2=O`: the results for the Activity in [18] and in assay [19] were 0.9% and 1.5%, respectively.

The values are drawn from ChEMBL document CHEMBL4118021, “Studies of TAK1-centered polypharmacology with novel covalent TAK1 inhibitors” (Bioorg Med Chem, 2017).
